Source: ChEMBL document CHEMBL1147098, “Growth inhibition of Toxoplasma gondii and Plasmodium falciparum by nanomolar concentrations of 1-hydroxy-2-dodecyl-4(1H)quinolone, a high-affinity inhibitor of alternative (type II) NADH dehydrogenases” (Antimicrob Agents Chemother, 2007)
Active and inactive are the calls of the source. The calls are words filed in the database; no cut-off is given here.

What was measured:
Toxoplasma gondii [1] = experiment: Susceptibility of Toxoplasma gondii lacZ-transfected RH strain in human foreskin fibroblasts assessed as growth at 0.1 uM to 0.01 uM after 30 hrs by colorimetric assay; format: functional
Summary of the method: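 HFF infected with β-galactosidase-expressing RH strain and exposed to 1-hydroxy-2-alkyl-4(1H)quinolone alkyl derivatives at 0.1 and 0.01 μM. Replication quantified by colorimetric β-galactosidase assay with chlorophenol red-β-D-galactopyranoside substrate.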

Toxoplasma gondii [2] = experiment: Inhibition of invasion of Toxoplasma gondii RH in human foreskin fibroblasts assessed as decreased infection rate pretreated with 1 to 1000 nM after 2 hrs before infection; format: functional, organism-based
Summary of the method: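 Extracellular tachyzoites pretreated 2 h with 1 to 1,000 nM before infecting HFF; infection rate compared with untreated parasites.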

Plasmodium falciparum [3] = experiment: Reduced parasitaemia in Plasmodium falciparum FCBR ring stage parasites; format: functional, organism-based
Summary of the method: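 Sorbitol-synchronized FCBR ring-stage cultures (initial parasitemia 3.2%) in T25 flasks, exposed 48 h to 1 μM, 100 nM, 10 nM and 1 nM. Parasitemia counted on Giemsa-stained blood smears relative to DMSO control.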

Toxoplasma gondii [4] = experiment: (§1) Effect on Toxoplasma gondii RH growth in human foreskin fibroblasts incubated with 0.1 uM for 24 hrs after 6 hrs postinfection assessed as recovery after 72 hrs without drug; format: functional
Toxoplasma gondii [5] = experiment: Effect on Toxoplasma gondii RH growth in human foreskin fibroblasts incubated with 1 uM for 24 hrs assessed as recovery after 72 hrs without drug; format: functional
Toxoplasma gondii [6] = experiment: Effect on Toxoplasma gondii RH growth in human foreskin fibroblasts incubated with 0.1 uM for 24 hrs assessed as recovery after 72 hrs without drug; format: functional
HFF = experiment: Inhibitory effect on metabolic activity of HFF cells upto 10 uM by Alamar Blue assay; format: functional, cell-based; details: Homo sapiens
Plasmodium falciparum [7] = experiment: Inhibition of Plasmodium falciparum trophozoite replication after 36 hrs by fluorometric assay; format: functional, organism-based
Summary of the method: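 FCBR young trophozoites (2% initial parasitemia) in RPMI 1640 with 10% human plasma and group A erythrocytes, gassed 90% N2/5% O2/5% CO2, exposed 36 h to 1 μM-1 nM. Erythrocytes lysed with saponin, pellets solubilized in guanidium-HCl/sodium acetate, stained with Hoechst 33258, read at 340/460 nm in triplicate. 2 μM chloroquine defined background.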

Toxoplasma gondii [8] = experiment: as §1; format: functional; remark: listed apart in the source
Toxoplasma gondii [9] = experiment: Inhibition of Toxoplasma gondii RH replication in human foreskin fibroblasts incubated for 24 hrs with drug after 2 hrs postinfection by immunofluorescence microscopy; format: functional, organism-based
Toxoplasma gondii [10] = experiment: Inhibition of Toxoplasma gondii RH replication in human foreskin fibroblasts incubated for 24 hrs with drug after 36 hrs postinfection by immunofluorescence microscopy; format: functional, organism-based
Toxoplasma gondii [11] = experiment: Inhibition of Toxoplasma gondii lacZ-transfected RH strain in human foreskin fibroblasts assessed as beta galactosidase activity after 30 hrs by colorimetric assay; format: functional, organism-based
Summary of the method: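 lacZ-expressing RH tachyzoites (1 × 10^4/well) infected HFF for 4 h at 37°C in 1% DMEM without phenol red, washed, then exposed in duplicate to 1, 0.1, 0.01 and 0.001 μM with 100 μM chlorophenol red-β-D-galactopyranoside (final) at 37°C. Absorbance at 570 and 630 nm read at 30 h postinfection.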

Toxoplasma gondii [12] = experiment: Inhibition of Toxoplasma gondii RH replication in human foreskin fibroblasts incubated for 24 hrs with drug after 2 hrs postinfection by immunofluorescence microscopy

CCCCCCCCCCCCc1cc(=O)c2ccccc2n1O
Activity (Toxoplasma gondii [1]): 42.6%
Activity (Toxoplasma gondii [2]): inactive
IC50 (Plasmodium falciparum [3]): 54.7 nM
Activity (Toxoplasma gondii [4]): 65.8%
Activity (Toxoplasma gondii [5]): 2.9%
Activity (Toxoplasma gondii [6]): 49.3%
Activity (HFF): inactive
IC50 (Plasmodium falciparum [7]): 14 nM
Activity (Toxoplasma gondii [8]): 65.8%
IC50 (Toxoplasma gondii [9]): 2.4 nM
IC50 (Toxoplasma gondii [10]): 4 nM
IC50 (Toxoplasma gondii [11]): 3.7 nM

CCCCCc1cc(=O)c2ccccc2n1O
Activity (Toxoplasma gondii [1]): 98.2%

CCCCCCCCc1cc(=O)c2ccccc2n1O
Activity (Toxoplasma gondii [1]): 14.8%

CCCCCCCCCCCCCCc1cc(=O)c2ccccc2n1O
Activity (Toxoplasma gondii [1]): 37.9%

O=C1C(O)=C([C@H]2CC[C@H](c3ccc(Cl)cc3)CC2)C(=O)c2ccccc21 [ATOVAQUONE]
IC50 (Toxoplasma gondii [12]): 9 nM

CCCCCCc1cc(=O)c2ccccc2n1O
Activity (Toxoplasma gondii [1]): 16.3%
